Results from ChEMBL document CHEMBL2331097, “Synthesis of 5,7-disubstituted-4-methyl-7H-pyrrolo[2,3-d]pyrimidin-2-amines as microtubule inhibitors” (Bioorg Med Chem, 2013).
pIC50: −log10 of the molar value. Values belong to the molecule of their own block, whether it stands above or below them. Activity calls are given as the source filed them. No cut-off for these calls is given here.

How the values were obtained:
JC = experiment: Modulatory activity at P-gp in mouse JC cells assessed as lowest drug concentration required to increase intracellular [3H]taxol accumulation pretreated for 30 mins prior to [3H]taxol addition measured after 60 mins by liquid scintillation counting analysis; format: cell-based
Summary of the method: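 JC cells were seeded at about 25% confluency and grown 3–4 days to near confluency. Medium was switched to serum-free, and compounds were preincubated for 30 min at 37 °C. About 0.1 µCi [³H]Taxol (75 Ci/mmol) per well followed, for 60 min at 37 °C. Cells were washed twice with ice-cold PBS and lysed in 1% SDS. Intracellular label was counted by liquid scintillation, and the lowest concentration giving maximal accumulation was recorded.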

[1] = Cytotoxicity against mouse JC cells assessed as inhibition of cell survival after 48 hrs by SRB assay; format: functional, cell-based
Summary of the method: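 JC (CRL-2116) cells kept in RPMI-1640 with L-glutamine, 10% FBS and 50 μg/ml gentamicin at 37 °C, 5% CO₂. Cells were seeded at about 20% confluency and left 24 h to attach, then exposed to a range of concentrations for 48 h. Cells were PBS-washed, fixed in 10% trichloroacetic acid and stained with 0.4% SRB in 1% acetic acid. Dye was dissolved in 10 mM Tris and absorbance read at 570 nm.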

NCI-H226 = experiment: Growth inhibition of human NCI-H226 cells after 48 hrs by SRB assay; format: functional; conditions: NCI-H226, 48 h
HOP-62 = experiment: Growth inhibition of human HOP62 cells after 48 hrs by SRB assay; format: functional; conditions: HOP-62, 48 h
MCF7 = experiment: Growth inhibition of human MCF7 cells after 48 hrs by SRB assay; format: functional; conditions: MCF7, 48 h
SK-OV-3 = experiment: Growth inhibition of human SKOV3 cells after 48 hrs by SRB assay; format: functional; conditions: SK-OV-3, 48 h
OVCAR-5 = experiment: Growth inhibition of human OVCAR5 cells after 48 hrs by SRB assay; format: functional; conditions: OVCAR-5, 48 h
HCT-116 = experiment: Growth inhibition of human HCT116 cells after 48 hrs by SRB assay; format: functional; conditions: HCT-116, 48 h
UO-31 = experiment: Growth inhibition of human UO31 cells after 48 hrs by SRB assay; format: functional; conditions: UO-31, 48 h
NCI/ADR-RES = experiment: Growth inhibition of human NCI/ADR-RES cells after 48 hrs by SRB assay; format: functional
[2] = Growth inhibition of human HCC2998 cells after 48 hrs by SRB assay; format: functional; conditions: HCC 2998, 48 h
LOX IMVI = experiment: Growth inhibition of human LOXIMVI cells after 48 hrs by SRB assay; format: functional
BT-549 = experiment: Growth inhibition of human BT549 cells after 48 hrs by SRB assay; format: functional; conditions: BT-549, 48 h
KM12 = experiment: Growth inhibition of human KM12 cells after 48 hrs by SRB assay; format: functional; conditions: KM12, 48 h
A498 = experiment: Growth inhibition of human A498 cells after 48 hrs by SRB assay; format: functional; conditions: A498, 48 h
ACHN = experiment: Growth inhibition of human ACHN cells after 48 hrs by SRB assay; format: functional
Malme-3M = experiment: Growth inhibition of human MALME-3M cells after 48 hrs by SRB assay; format: functional
UACC-257 = experiment: Growth inhibition of human UACC257 cells after 48 hrs by SRB assay; format: functional; conditions: UACC-257, 48 h
NCI-H460 = experiment: Growth inhibition of human NCI-H460 cells after 48 hrs by SRB assay; format: functional; conditions: NCI-H460, 48 h
RPMI-8226 = experiment: Growth inhibition of human RPMI8226 cells after 48 hrs by SRB assay; format: functional; conditions: RPMI-8226, 48 h
SF-268 = experiment: Growth inhibition of human SF268 cells after 48 hrs by SRB assay; format: functional; conditions: SF-268, 48 h
K562 = experiment: Growth inhibition of human K562 cells after 48 hrs by SRB assay; format: functional; conditions: K562, 48 h
SNB-75 = experiment: Growth inhibition of human SNB75 cells after 48 hrs by SRB assay; format: functional; conditions: SNB-75, 48 h
IGROV-1 = experiment: Growth inhibition of human IGROV1 cells after 48 hrs by SRB assay; format: functional; conditions: IGROV-1, 48 h
DU-145 = experiment: Growth inhibition of human DU145 cells after 48 hrs by SRB assay; format: functional; conditions: DU-145, 48 h
NCI-H322M = experiment: Growth inhibition of human NCI-H322M cells after 48 hrs by SRB assay; format: functional
RXF 393 = experiment: Growth inhibition of human RXF393 cells after 48 hrs by SRB assay; format: functional; conditions: RXF 393, 48 h
[3] = Ratio of compound IC50 to paclitaxel IC50 for mouse JC cells after 48 hrs by SRB assay; format: functional
SK-MEL-5 = experiment: Growth inhibition of human SK-MEL-5 cells after 48 hrs by SRB assay; format: functional; conditions: SK-MEL-5, 48 h
MDA-MB-231 = experiment: Growth inhibition of human MDA-MB-231 cells after 48 hrs by SRB assay; format: functional; conditions: MDA-MB-231, 48 h
[4] = Growth inhibition of human EKVX cells after 48 hrs by SRB assay; format: functional
SF-295 = experiment: Growth inhibition of human SF295 cells after 48 hrs by SRB assay; format: functional; conditions: SF-295, 48 h
SK-MEL-28 = experiment: Growth inhibition of human SK-MEL-28 cells after 48 hrs by SRB assay; format: functional; conditions: SK-MEL-28, 48 h
SR = experiment: Growth inhibition of human SR cells after 48 hrs by SRB assay; format: functional
SN12C = experiment: Growth inhibition of human SN12C cells after 48 hrs by SRB assay; format: functional
SNB-19 = experiment: Growth inhibition of human SNB19 cells after 48 hrs by SRB assay; format: functional; conditions: SNB-19, 48 h
HCT-15 = experiment: Growth inhibition of human HCT15 cells after 48 hrs by SRB assay; format: functional; conditions: HCT-15, 48 h
NCI-H522 = experiment: Growth inhibition of human NCI-H522 cells after 48 hrs by SRB assay; format: functional; conditions: NCI-H522, 48 h
OVCAR-8 = experiment: Growth inhibition of human OVCAR8 cells after 48 hrs by SRB assay; format: functional; conditions: OVCAR-8, 48 h
MDA-MB-468 = experiment: Growth inhibition of human MDA-MB-468 cells after 48 hrs by SRB assay; format: functional; conditions: MDA-MB-468, 48 h
UACC-62 = experiment: Growth inhibition of human UACC62 cells after 48 hrs by SRB assay; format: functional; conditions: UACC-62, 48 h
SK-MEL-2 = experiment: Growth inhibition of human SK-MEL-2 cells after 48 hrs by SRB assay; format: functional; conditions: SK-MEL-2, 48 h
MDA-MB-435 = experiment: Growth inhibition of human MDA-MB-435 cells after 48 hrs by SRB assay; format: functional; conditions: MDA-MB-435, 48 h
TK-10 = experiment: Growth inhibition of human TK10 cells after 48 hrs by SRB assay; format: functional; conditions: TK-10, 48 h
HL-60 = experiment: Growth inhibition of human HL60 cells after 48 hrs by SRB assay; format: functional; conditions: HL-60, 48 h
M14 = experiment: Growth inhibition of human M14 cells after 48 hrs by SRB assay; format: functional; conditions: M14, 48 h
[5] = Growth inhibition of human Hs 578T cells after 48 hrs by SRB assay; format: functional
OVCAR-3 = experiment: Growth inhibition of human OVCAR3 cells after 48 hrs by SRB assay; format: functional; conditions: OVCAR-3, 48 h
T47D = experiment: Growth inhibition of human T47D cells after 48 hrs by SRB assay; format: functional
CCRF-CEM = experiment: Growth inhibition of human CCRF-CEM cells after 48 hrs by SRB assay; format: functional
A549 = experiment: Growth inhibition of human A549/ATCC cells after 48 hrs by SRB assay; format: functional; conditions: A549, 48 h
SW-620 = experiment: Growth inhibition of human SW620 cells after 48 hrs by SRB assay; format: functional; conditions: SW-620, 48 h
786-0 = experiment: Growth inhibition of human 786-0 cells after 48 hrs by SRB assay; format: functional; conditions: 786-0, 48 h
HT-29 = experiment: Growth inhibition of human HT-29 cells after 48 hrs by SRB assay; format: functional; conditions: HT-29, 48 h
NCI-H23 = experiment: Growth inhibition of human NCI-H23 cells after 48 hrs by SRB assay; format: functional; conditions: NCI-H23, 48 h
HOP-92 = experiment: Growth inhibition of human HOP92 cells after 48 hrs by SRB assay; format: functional; conditions: HOP-92, 48 h
U-251 = experiment: Growth inhibition of human U251 cells after 48 hrs by SRB assay; format: functional; conditions: U-251, 48 h
OVCAR-4 = experiment: Growth inhibition of human OVCAR4 cells after 48 hrs by SRB assay; format: functional; conditions: OVCAR-4, 48 h
CAKI-1 = experiment: Growth inhibition of human CAKI-1 cells after 48 hrs by SRB assay; format: functional; conditions: CAKI-1, 48 h
COLO 205 = experiment: Growth inhibition of human COLO205 cells after 48 hrs by SRB assay; format: functional; conditions: COLO 205, 48 h
SF-539 = experiment: Growth inhibition of human SF539 cells after 48 hrs by SRB assay; format: functional; conditions: SF-539, 48 h
PC-3 = experiment: Growth inhibition of human PC3 cells after 48 hrs by SRB assay; format: functional; conditions: PC-3, 48 h

Structure (SMILES): COc1ccccc1Sc1cn(Cc2cc(OC)c(OC)c(OC)c2)c2nc(N)nc(C)c12
LED (JC): inactive
pIC50 [1]: 5.52

Structure (SMILES): COc1ccccc1Cn1cc(Sc2ccccc2OC)c2c(C)nc(N)nc21
LED (JC): inactive
pIC50 [1]: 5.05

GI50 (NCI-H226): 0.927 µM
GI50 (MCF7): 0.0464 µM
GI50 (SK-OV-3): 0.251 µM
GI50 (OVCAR-5): 0.596 µM
GI50 (HCT-116): 0.265 µM
GI50 (BT-549): 0.44 µM
GI50 (ACHN): 0.216 µM
GI50 (NCI-H460): 0.251 µM
GI50 (RPMI-8226): 0.713 µM
GI50 (K562): 0.116 µM
GI50 (DU-145): 0.337 µM
GI50 (NCI-H322M): 0.712 µM
GI50 (SK-MEL-5): 0.11 µM
GI50 (MDA-MB-231): 0.361 µM
GI50 (SK-MEL-28): 0.417 µM
GI50 (HCT-15): 0.242 µM
GI50 (NCI-H522): 0.0316 µM
GI50 (OVCAR-8): 0.334 µM
GI50 (MDA-MB-468): 0.0524 µM
GI50 (SK-MEL-2): 0.446 µM
GI50 (MDA-MB-435): 0.0321 µM
GI50 (HL-60): 0.22 µM
GI50 (OVCAR-3): 0.164 µM
GI50 (T47D): 0.443 µM
GI50 (CCRF-CEM): > 1 µM
GI50 (A549): 0.329 µM
GI50 (SW-620): 0.208 µM
GI50 (786-0): 0.575 µM
GI50 (HT-29): 0.247 µM
GI50 (NCI-H23): 0.428 µM
GI50 (U-251): 0.311 µM
GI50 (OVCAR-4): 0.338 µM
GI50 (COLO 205): 0.204 µM
GI50 (PC-3): 0.301 µM
Structure (SMILES): COc1ccc(Cn2cc(CCc3cc(OC)c(OC)c(OC)c3)c3c(C)nc(N)nc32)cc1
GI50 (HOP-62): 0.362 µM
LED (JC): 0.2 µM
GI50 (UO-31): 0.397 µM
GI50 (NCI/ADR-RES): 0.202 µM
GI50 [2]: 0.191 µM
GI50 (LOX IMVI): 0.364 µM
GI50 (KM12): 0.264 µM
GI50 (A498): 0.115 µM
GI50 (Malme-3M): 0.284 µM
GI50 (UACC-257): > 1 µM
GI50 (SF-268): 0.379 µM
GI50 (SNB-75): 0.172 µM
GI50 (IGROV-1): 0.154 µM
GI50 (RXF 393): 0.0441 µM
Ratio IC50 [3]: 4
GI50 [4]: 0.348 µM
GI50 (SF-295): 0.0839 µM
GI50 (SR): 0.12 µM
GI50 (SN12C): 0.499 µM
GI50 (SNB-19): 0.234 µM
GI50 (UACC-62): 0.0615 µM
GI50 (TK-10): 0.686 µM
GI50 (M14): 0.204 µM
GI50 [5]: 0.139 µM
GI50 (HOP-92): > 1 µM
pIC50 [1]: 6.22
GI50 (CAKI-1): 0.206 µM
GI50 (SF-539): 0.0964 µM

Structure (SMILES): COc1ccccc1Cn1cc(CCc2cc(OC)c(OC)c(OC)c2)c2c(C)nc(N)nc21
LED (JC): 2 µM
Ratio IC50 [3]: 6.6
pIC50 [1]: 6.00

Structure (SMILES): COc1cc(CCc2cn(Cc3cc(OC)c(OC)c(OC)c3)c3nc(N)nc(C)c23)cc(OC)c1OC
LED (JC): inactive
Ratio IC50 [3]: 6.6
pIC50 [1]: 6.00

Structure (SMILES): CC(=O)O[C@H]1C(=O)[C@@]2(C)[C@H]([C@H](OC(=O)c3ccccc3)[C@]3(O)C[C@H](OC(=O)[C@H](O)[C@@H](NC(=O)c4ccccc4)c4ccccc4)C(C)=C1C3(C)C)[C@]1(OC(C)=O)CO[C@@H]1C[C@@H]2O [PACLITAXEL]
pIC50 [1]: 6.82

Structure (SMILES): COc1cccc(Cn2cc(CCc3cc(OC)c(OC)c(OC)c3)c3c(C)nc(N)nc32)c1
LED (JC): 0.5 µM
pIC50 [1]: 5.85
